D1 mod: D1 dopamine receptor (human) allosteric modulation. P21728. HEK293 D1, CRE-luciferase, dopamine EC30 potentiation; actives deviate in either direction. B-score at 10 µM. actives 5.9% (n = 58,000). AID 641;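 active means luminescence count or its row- and column-corrected plate score outside the 99.7% band of the plate's sample wells, on either side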
DAT uptake mod: changed human dopamine transporter uptake under cocaine IC80 | actives 1.3% (n = 110,000) | AID 449768 | LLC-PK1 hDAT cells, [14C]-dopamine uptake with cocaine IC80; actives deviate in either direction | B-score at 10 µM | Q01959;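 active means Z score or B-score, a plate-position-corrected score, falls beyond the plate's 99.7% confidence bounds, in either direction; inactive means both scores lie inside the 99.7% bounds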
M1 ag: agonists of M1 muscarinic receptor; CHO-M1 cells, Fluo-4 calcium fluorescence, agonist mode; stronger effect = higher value; AID 626; actives 3% (n = 64,000); B-score at 10 µM;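 active means fluorescence rise, raw or as B-score row- and column-corrected plate score, outside the 99.7% band of its plate's samples, either direction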
BAP1 block: human BAP1 deubiquitinase inhibition | Q92560 | recombinant BAP1, Ub-AMC hydrolysis fluorescence kinetic; stronger effect = lower value | calls only at 20 µM | actives 0.48% (n = 72,000) | AID 436;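 active means activity remaining at or below 50% of control, provided the compound also passes the data quality filters; inactive means the rest, including low values that fail the filters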
Target sequence (Q92560 whole entry, looked up): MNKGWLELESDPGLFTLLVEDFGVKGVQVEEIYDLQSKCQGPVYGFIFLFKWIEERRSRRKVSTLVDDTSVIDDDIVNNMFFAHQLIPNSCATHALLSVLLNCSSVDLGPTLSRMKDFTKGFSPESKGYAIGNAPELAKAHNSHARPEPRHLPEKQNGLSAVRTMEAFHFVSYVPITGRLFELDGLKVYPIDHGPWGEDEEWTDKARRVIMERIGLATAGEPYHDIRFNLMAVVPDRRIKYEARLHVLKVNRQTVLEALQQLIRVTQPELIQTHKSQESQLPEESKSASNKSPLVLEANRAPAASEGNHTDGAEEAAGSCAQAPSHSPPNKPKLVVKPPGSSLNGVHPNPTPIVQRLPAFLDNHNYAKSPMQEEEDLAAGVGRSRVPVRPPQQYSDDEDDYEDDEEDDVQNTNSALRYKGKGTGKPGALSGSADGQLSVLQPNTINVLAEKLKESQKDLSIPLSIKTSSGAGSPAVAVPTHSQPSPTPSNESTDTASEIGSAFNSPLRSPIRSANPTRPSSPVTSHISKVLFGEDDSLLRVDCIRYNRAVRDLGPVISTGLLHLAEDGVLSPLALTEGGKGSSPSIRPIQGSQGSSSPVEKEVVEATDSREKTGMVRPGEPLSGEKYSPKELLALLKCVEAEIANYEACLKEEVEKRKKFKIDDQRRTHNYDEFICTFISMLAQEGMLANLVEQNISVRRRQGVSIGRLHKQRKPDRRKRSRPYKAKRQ
HEK293 NFkB inh: inhibitors of the PMA/ionomycin-induced NF-kB reporter in HEK293 cells. HEK-293 NF-kB luciferase reporter, luminescence. inhibition, % at 3 µM. actives 0.21% (n = 62,000);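 active means inhibition above the mean of all tested compounds plus 3 SD, cut at about 40% in these data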
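Reagent: PMA plus ionomycin mix as NF-kB-activating stimulus. Assay system: NF-kB luciferase reporter HEK-293 cells. Technique: luminescence from luciferase substrate reagent. Incubation: 1 h compound pre-incubation, 16 h PMA/ionomycin at 37 °C. Benchmarks: DMSO only as uninhibited control, 10 µM reference inhibitor as full inhibition. Repeats: tested once.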
M1 antagonist: M1 muscarinic receptor (rat) antagonism; P08482; CHO-M1 cells, Fluo-4 calcium, ACh EC80 antagonist mode; stronger effect = lower value; actives 3.4% (n = 64,000); B-score at 10 µM;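 active means calcium fluorescence response, raw or row-and-column corrected B-score, differing from the plate sample mean either way at a set confidence level, mostly lower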
M1 antag confirm: confirmation of rat M1 muscarinic receptor antagonists. shares compounds with M1 antagonist. CHO-M1 cells, Fluo-4 calcium, ACh EC80 antagonism; stronger effect = lower value. calcium response (max-min fluorescence) at 10 µM. actives 43% (n = 1,700);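 active means calcium response below the same-plate mean of wells given acetylcholine alone at its 80%-effect dose, minus 3 SD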
mGluR4 antag: selectivity test for M1 antagonists: human mGluR4 receptor. fluorescence response (max-min) at 10 µM. actives 0.9% (n = 1,700). shares compounds with M1 antagonist. AID 678. CHO-mGluR4 calcium flux, Fluo-4 fluorescence, glutamate EC80; stronger effect = lower value;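 active means fluorescence response below the plate's average for near-maximal glutamate wells, less 3 SD of those wells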;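 further: raw unnormalized fluorescence span taken in the window right after glutamate addition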
Each line names hits and unclear results; the compound was inactive in the other large screens (follow-up assays come after a bar, where shown). Rows were chosen to be rich in hits. Some 7.2% of all compounds tested hit in one or more screens of this group.

O=C(CN1CCN(Cc2ccc3c(c2)OCO3)CC1)c1ccc(F)cc1	none (no result: D1 mod, DAT uptake mod, M1 ag, HEK293 NFkB inh, M1 antagonist)
O=C(Nc1cccc(Cl)c1)NC1CCCCC1	M1 antagonist -2.2 | M1 antag confirm inactive | mGluR4 antag inactive
Cc1ccc(-c2cc(C(F)(F)F)n3ncc(C(=O)N4CCN(Cc5ccccc5)CC4)c3n2)cc1	none (no result: D1 mod, DAT uptake mod, M1 ag, HEK293 NFkB inh, M1 antagonist)
COC(=O)c1ccc(COc2cccc(OC)c2)o1	M1 antagonist -2.4 | M1 antag confirm inactive | mGluR4 antag inactive
CCOC(=O)CN(C(=O)CSc1nnc(-c2ccncc2)n1CCCN(C)C)c1ccccc1	M1 antagonist -1.4 | M1 antag confirm inactive | mGluR4 antag inactive
COc1ccccc1CN1CCCC(C(=O)N(C)Cc2ccccc2)C1 (centres undefined)	M1 antagonist -3.8 | M1 antag confirm 513 | mGluR4 antag inactive
O=C(NCCCN1CCN(Cc2ccccc2)CC1)C1CCN(c2nnc(-n3cccc3)s2)CC1	M1 antagonist -6.9 | M1 antag confirm 419 | mGluR4 antag inactive
O=C1CCCN1Cc1cc(Cl)c2cccnc2c1O	none (no result: D1 mod, DAT uptake mod, M1 ag, HEK293 NFkB inh, M1 antagonist)
O=C(c1ccc(C(=O)N2CCC(c3ccccc3)CC2)s1)N1CCC(c2ccccc2)CC1	none (no result: D1 mod, DAT uptake mod, M1 ag, HEK293 NFkB inh, M1 antagonist)
Cn1c(SCC(=O)c2cc3ccccc3o2)nnc1-c1ccccc1	M1 antagonist -2 | M1 antag confirm inactive | mGluR4 antag inactive
Cc1ccc2[nH]c(=O)c(CN(Cc3ccc4c(c3)OCO4)Cc3nnnn3C3CCCC3)cc2c1	none (not shown: DAT uptake mod, BAP1 block)
O=C(C1CCCN(Cc2ccccc2Br)C1)N1CCCCC1 (centres undefined)	M1 antagonist -2.3 | M1 antag confirm 397 | mGluR4 antag inactive
Cc1ccc(Cn2c(=N)n(CC(=O)c3ccco3)c3ccccc32)cc1	none (no result: D1 mod, DAT uptake mod, M1 ag, HEK293 NFkB inh, M1 antagonist)
CC(CN(C)Cc1ccccc1)OC(=O)c1ccc2c(c1)OCCO2 (centres undefined)	M1 antagonist -3.2 | M1 antag confirm 323 | mGluR4 antag inactive
O=c1[nH]c2ccccc2nc1-c1cc(Br)ccc1NCc1ccccc1	none (no result: D1 mod, DAT uptake mod, M1 ag, HEK293 NFkB inh, M1 antagonist)
O=C1CC(N2CCN(c3ccccc3Cl)CC2)C(=O)N1c1cccc(F)c1 (centres undefined)	M1 antagonist -1.7 | M1 antag confirm inactive | mGluR4 antag inactive
CC(=O)c1cccc(NC(=O)c2nn3c(C(F)(F)F)c4c(nc3c2Cl)-c2ccccc2CC4)c1	none (no result: D1 mod, DAT uptake mod, M1 ag, HEK293 NFkB inh, M1 antagonist)
Cn1c(CCN2CCCCC2)nc2cc(NS(=O)(=O)c3ccc(F)cc3)ccc21	M1 antagonist -1.8 | M1 antag confirm 474 | mGluR4 antag inactive
COc1ccc(S(=O)(=O)N(C)CC(=O)N2CCN(C)CC2)cc1C	M1 antagonist -1.9 | M1 antag confirm inactive | mGluR4 antag inactive
CCCCC1(C)Cc2ccccc2C(=O)N1 (centres undefined)	none (no result: D1 mod, DAT uptake mod, M1 ag, HEK293 NFkB inh, M1 antagonist)
Cc1cc(C)n(-c2nncn2/N=C/c2ccccc2F)n1	M1 antagonist -3.3 | M1 antag confirm inactive | mGluR4 antag inactive
CCOc1ccccc1N1CCN(CC(O)COc2ccc3c(C)cc(=O)oc3c2)CC1 (centres undefined)	M1 antagonist -1.5 (no result: D1 mod, BAP1 block) | M1 antag confirm 455 | mGluR4 antag inactive
Oc1ccccc1Nc1nc(NCC2CCCO2)c2ccccc2n1 (centres undefined)	none (no result: DAT uptake mod)
c1ccc(Cn2nnnc2C(c2ccccc2)N2CCN(c3nc4ccccc4s3)CC2)cc1 (centres undefined)	M1 antagonist -2.1 (no result: D1 mod) | M1 antag confirm inactive | mGluR4 antag inactive
CN(CC#CCC(O)(c1ccccc1)C1CCCC1)Cc1ccccc1 (centres undefined)	none (no result: D1 mod, DAT uptake mod, M1 ag, HEK293 NFkB inh, M1 antagonist)
N#Cc1c(N)nc(SCC(=O)NC2CCCCC2)c(C#N)c1-c1ccc(Cl)cc1	none
COc1ccc(COc2cc(-c3cccc(OC)c3)nc3ccc(NC(=O)c4ccc(OC)cc4)cc23)cc1	none (no result: D1 mod, M1 ag, BAP1 block, HEK293 NFkB inh, M1 antagonist)
CCn1c(SCc2nnc(-c3ccccc3)o2)nnc1-c1ccc(S(=O)(=O)N2CCCC2)cc1	none
CCCCN(CC)CCCNC(=O)c1cc2cc3ccc(OC)cc3nc2o1	M1 antagonist -4.7 (not shown: BAP1 block) | M1 antag confirm inactive | mGluR4 antag inactive
CC1(C)Cc2c(sc3[nH]c(=S)n(Cc4ccccc4)c(=O)c23)CO1	none (no result: D1 mod, M1 ag, BAP1 block, HEK293 NFkB inh, M1 antagonist)
C=CCOC(=O)Nc1ccc(Cl)cc1NC(=O)OCC=C	M1 antagonist -3.8 | M1 antag confirm inactive | mGluR4 antag inactive
CCOC(=O)N1CCN(C(=O)CS(=O)(=O)c2cn(Cc3ccccc3Cl)c3ccccc23)CC1	none (no result: D1 mod, M1 ag, BAP1 block, HEK293 NFkB inh, M1 antagonist)
N#CC(C(=O)NC1CC1)c1nc2ccccc2nc1N1CCCC1 (centres undefined)	none (no result: D1 mod)
CC(C)c1cc(C(C)C)c(S(=O)NCCCN2CCOCC2)c(C(C)C)c1 (centres undefined)	none (no result: D1 mod, DAT uptake mod, M1 ag, HEK293 NFkB inh, M1 antagonist)
Cn1c(SCCN2CCCCC2)nnc1-c1ccccc1Br	M1 antagonist -2 | M1 antag confirm 561 | mGluR4 antag inactive
COc1cc(-c2cc(C(F)(F)F)n3ncc(C(=O)N4CCN(Cc5ccccc5)CC4)c3n2)cc(OC)c1OC	none (no result: D1 mod, DAT uptake mod, M1 ag, HEK293 NFkB inh, M1 antagonist)
Cc1ccc(Cl)cc1N(CC(=O)N1CCCCCC1)S(C)(=O)=O	M1 antagonist -2.9 (no result: BAP1 block) | M1 antag confirm inactive | mGluR4 antag inactive
CC(=O)N1N=C(c2c(-c3ccccc3)c3cc([N+](=O)[O-])ccc3[nH]c2=O)CC1c1cccc(Br)c1 (centres undefined)	none (no result: D1 mod, DAT uptake mod, M1 ag, HEK293 NFkB inh, M1 antagonist)
COc1ccc(OC)c(S(=O)(=O)Nc2ccc3oc4c(c3c2)C(=O)CCC4)c1	M1 antagonist -1.3 | M1 antag confirm inactive | mGluR4 antag inactive
C=C(C)Cn1c(SCC)nc2ccccc2c1=O	M1 antagonist -4.1 | M1 antag confirm inactive | mGluR4 antag inactive
O=C(O)CCC(=O)c1ccc2c(c1)OCCO2	none
COc1cccc(NC(=O)c2oc3ccccc3c2NC(=O)C(C)(C)C)c1	M1 antagonist -3.8 (not shown: BAP1 block) | M1 antag confirm inactive | mGluR4 antag inactive
CCOC(=O)c1cnc(SC)nc1Nc1cccc2ccccc12	none (no result: D1 mod, M1 ag, BAP1 block, HEK293 NFkB inh, M1 antagonist)
